Published values of several laboratories.
Protocols differ between the studies behind these lines.
Organism: Plasmodium falciparum
Observed: parasite growth

Compound	technique	strain	time	setting	EC50
Cc1cc(N[C@H]2CCc3ccc(Cl)cc3C2)n2nc(C(C)(F)F)nc2n1		HB3		drug-resistant strain, blood stage	0.47 nM
C[C@H]1[C@@H](O)O[C@@H]2O[C@@]3(C)CC[C@H]4[C@H](C)CC[C@@H]1[C@@]24OO3	SYBR Green	3D7			3.56 nM
C[C@@H]1C[C@@H]([C@H](O)CC2CC(=O)NC(=O)C2)C(=O)[C@@H](C)C1	SYBR Green	3D7		blood stage	200 nM
CCN(CC)CCCC(C)Nc1ccnc2cc(Cl)ccc12 (stereo not shown)	SYBR Green	D6	72 h	blood stage	9.1 nM
N#Cc1c(F)cccc1N1CCN(c2ccc(O)cc2)CC1	SYBR Green	3D7	72 h		> 12500 nM
COc1cc2[nH]c(C)c(-c3ccc(Oc4ccc(OC(F)(F)F)cc4)cc3)c(=O)c2cc1Cl	SYBR Green	D6	72 h	blood stage	0.9 nM
Fc1cccc(COc2ccc(Nc3ncnc4ccc(-c5cccc(N6CCOCC6)c5)cc34)cc2Cl)c1	SYBR Green	W2		drug-resistant strain, blood stage	680 nM
COCC(C)n1c(SCC(=O)Nc2cc(C(F)(F)F)ccc2Cl)nc2ccccc2c1=O (stereo not shown)	SYBR Green	3D7			356 nM
Cc1cc(NC2Cc3cc(F)c(F)cc3C2)n2nc(C(C)(F)F)nc2n1		DD2		drug-resistant strain, blood stage	43 nM
O=S(=O)(c1ccc(-c2ccc3ncnc(Nc4ccc(OCc5ccccc5)c(Cl)c4)c3c2)cc1)N1CCOCC1	SYBR Green	W2		drug-resistant strain, blood stage	720 nM
